Experimental data published in ChEMBL document CHEMBL1147237, “Two new epimeric pairs of acetogenins bearing a carbonyl group from Annona cherimolia seeds” (J Nat Prod, 2003).
In brackets after ≈: the same amount, converted by molar mass.

Assays:
MCF7 = assay: Cytotoxicity against human MCF7 cells after 7 days by MTT assay; format: functional; conditions: MCF7, 168 h, read-out: LD50 (the source's name)
How it was run: (§1)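 Seven-day in vitro MTT cytotoxicity assay run by a cancer-center cell culture laboratory under standard protocols, using A-549 (human lung carcinoma), MCF-7 (human breast carcinoma), HT-29 (human colon adenocarcinoma), A-498 (human kidney carcinoma) and PC-3 (human prostate) cells. Isolated compounds were tested.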

A498 = assay: Cytotoxicity against human A498 cells after 7 days by MTT assay; format: functional; conditions: A498, 168 h, read-out: LD50 (the source's name); how it was run: as §1
A549 = assay: Cytotoxicity against human A549 cells after 7 days by MTT assay; format: functional; conditions: A549, 168 h, read-out: LD50 (the source's name); how it was run: as §1
[1] = (§2) Toxicity in brine shrimp larvae; format: organism-based; conditions: artemia, in vivo
HT-29 = assay: Cytotoxicity against human HT-29 cells after 7 days by MTT assay; format: functional; conditions: HT-29, 168 h, read-out: LD50 (the source's name); how it was run: as §1
PC-3 = assay: Cytotoxicity against human PC3 cells after 7 days by MTT assay; format: functional; conditions: PC-3, 168 h, read-out: LD50 (the source's name); how it was run: as §1
MIA PaCa-2 = assay: Cytotoxicity against human MIAPaCa2 cells after 7 days by MTT assay; format: functional; conditions: MIA PaCa-2, 168 h, read-out: LD50 (the source's name)
Artemia = assay: as §2; format: organism-based; conditions: in vivo

SMILES	CC50 (MCF7) [µg/mL]	CC50 (A498) [µg/mL]	CC50 (A549) [µg/mL]	LC50 [1] [µg/mL]	CC50 (HT-29) [µg/mL]	CC50 (PC-3) [µg/mL]	CC50 (MIA PaCa-2) [µg/mL]	LC50 (Artemia) [×10⁻² ug/ml]
CCCCCCCCCCCC[C@@H](O)[C@H]1CC[C@H]([C@H](O)CCCC(=O)CCCCCCCCC2=CC(C)(O)OC2=O)O1 (mixture of isomers)	0.303	0.93	1.26	0.375	0.193	0.198	0.00312	
CCCCCCCCCCCC[C@@H](O)[C@H]1CC[C@H]([C@H](O)CCCC(=O)CCCCCC[C@@H](O)CC2=CC(C)(O)OC2=O)O1 (mixture of isomers) [ANNOMOLON B/34-EPI-ANNOMOLON B]	0.047	0.377	1.37		0.0719	0.0553	0.00748	7
COc1cccc2c1C(=O)c1c(O)c3c(c(O)c1C2=O)C[C@@](O)(C(=O)CO)C[C@@H]3O[C@H]1C[C@H](N)[C@H](O)[C@H](C)O1 [DOXORUBICIN]	0.0182 (≈ 0.0335 µM)	0.00226 (≈ 0.00416 µM)	0.00113 (≈ 0.00208 µM)		0.0128 (≈ 0.0235 µM)	0.0502 (≈ 0.0924 µM)	0.00262 (≈ 0.00482 µM)	
